Reference: ChEMBL document CHEMBL2407017, “Pyrazolo[3,4-d]pyrimidine Prodrugs: Strategic Optimization of the Aqueous Solubility of Dual Src/Abl Inhibitors” (ACS Med Chem Lett, 2013)
≈ marks a conversion by molar mass, not a printed value. Calls of active or inactive are those of the source. The rule behind the calls is not given here.

Columns and labels:
[1] = biological target: Proto-oncogene tyrosine-protein kinase Src (Mus musculus) (UniProt P05480); experiment: Inhibition of c-SRC phosphorylation at Y416 in mouse 32D cells expressing BCR/ABL fusion protein p210 at 1 uM by Western blotting analysis; type: cell-based
Proto-oncogene tyrosine-protein kinase Src (Mus musculus), sequence (P05480 2-535 limits assumed): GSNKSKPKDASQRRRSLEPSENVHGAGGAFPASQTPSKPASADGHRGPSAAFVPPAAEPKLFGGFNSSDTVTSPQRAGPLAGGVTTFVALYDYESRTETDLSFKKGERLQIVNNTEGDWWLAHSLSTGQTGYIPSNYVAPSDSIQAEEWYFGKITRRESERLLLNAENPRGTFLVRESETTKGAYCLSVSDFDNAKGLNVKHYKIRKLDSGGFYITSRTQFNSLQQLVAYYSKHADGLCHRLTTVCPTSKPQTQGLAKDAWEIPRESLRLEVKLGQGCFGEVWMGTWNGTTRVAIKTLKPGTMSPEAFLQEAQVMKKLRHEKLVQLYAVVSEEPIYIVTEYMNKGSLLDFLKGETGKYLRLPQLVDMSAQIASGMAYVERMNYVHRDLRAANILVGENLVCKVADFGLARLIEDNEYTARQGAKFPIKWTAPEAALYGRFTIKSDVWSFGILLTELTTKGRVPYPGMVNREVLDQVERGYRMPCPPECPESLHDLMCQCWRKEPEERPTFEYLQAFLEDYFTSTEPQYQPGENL
Summary of the method: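 32D cells treated with 1 μM compound. Phosphorylated (active) c-Src and c-Abl detected by Western blot with β-actin as loading control. Dasatinib used as reference dual inhibitor.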

[2] = biological target: Tyrosine-protein kinase ABL1 (Homo sapiens) (UniProt P00519); experiment: Inhibition of recombinant wild type c-ABL (unknown origin) at 100 uM after 5 mins by scintillation counting analysis in presence of [gamma32P]ATP
Tyrosine-protein kinase ABL1 (Homo sapiens), sequence (P00519 whole entry): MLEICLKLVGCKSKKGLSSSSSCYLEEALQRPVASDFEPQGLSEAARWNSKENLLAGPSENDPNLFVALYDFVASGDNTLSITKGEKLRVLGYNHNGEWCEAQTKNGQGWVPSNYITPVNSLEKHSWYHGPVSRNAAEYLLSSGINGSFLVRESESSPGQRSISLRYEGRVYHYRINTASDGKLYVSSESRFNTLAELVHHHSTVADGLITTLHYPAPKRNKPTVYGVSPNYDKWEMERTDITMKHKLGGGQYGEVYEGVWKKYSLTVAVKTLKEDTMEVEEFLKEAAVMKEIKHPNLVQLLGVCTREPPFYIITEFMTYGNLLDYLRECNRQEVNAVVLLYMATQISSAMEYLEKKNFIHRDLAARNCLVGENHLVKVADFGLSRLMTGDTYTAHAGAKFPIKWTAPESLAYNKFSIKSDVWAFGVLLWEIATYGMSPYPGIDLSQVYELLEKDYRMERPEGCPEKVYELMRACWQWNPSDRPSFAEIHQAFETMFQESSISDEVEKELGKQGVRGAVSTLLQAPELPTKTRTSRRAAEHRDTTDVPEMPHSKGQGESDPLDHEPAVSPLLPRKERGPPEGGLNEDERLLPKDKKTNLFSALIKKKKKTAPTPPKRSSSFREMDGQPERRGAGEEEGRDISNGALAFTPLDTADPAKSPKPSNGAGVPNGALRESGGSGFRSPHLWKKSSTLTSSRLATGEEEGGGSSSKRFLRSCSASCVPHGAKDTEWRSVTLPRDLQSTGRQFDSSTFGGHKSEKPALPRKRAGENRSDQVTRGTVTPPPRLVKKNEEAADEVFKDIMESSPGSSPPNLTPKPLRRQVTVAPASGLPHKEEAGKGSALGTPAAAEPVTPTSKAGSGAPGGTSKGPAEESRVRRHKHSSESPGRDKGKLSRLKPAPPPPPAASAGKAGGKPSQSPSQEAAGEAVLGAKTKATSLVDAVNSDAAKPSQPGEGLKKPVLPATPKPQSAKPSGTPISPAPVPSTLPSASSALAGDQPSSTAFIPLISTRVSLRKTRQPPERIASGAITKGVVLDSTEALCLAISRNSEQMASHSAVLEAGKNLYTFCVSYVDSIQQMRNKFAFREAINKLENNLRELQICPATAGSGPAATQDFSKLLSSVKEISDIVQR

[3] = biological target: Proto-oncogene tyrosine-protein kinase Src (Homo sapiens) (UniProt P12931); experiment: Inhibition of recombinant c-SRC (unknown origin) at 100 uM after 5 mins by scintillation counting analysis in presence of [gamma32P]ATP
Proto-oncogene tyrosine-protein kinase Src (Homo sapiens), sequence (P12931 2-536 limits assumed): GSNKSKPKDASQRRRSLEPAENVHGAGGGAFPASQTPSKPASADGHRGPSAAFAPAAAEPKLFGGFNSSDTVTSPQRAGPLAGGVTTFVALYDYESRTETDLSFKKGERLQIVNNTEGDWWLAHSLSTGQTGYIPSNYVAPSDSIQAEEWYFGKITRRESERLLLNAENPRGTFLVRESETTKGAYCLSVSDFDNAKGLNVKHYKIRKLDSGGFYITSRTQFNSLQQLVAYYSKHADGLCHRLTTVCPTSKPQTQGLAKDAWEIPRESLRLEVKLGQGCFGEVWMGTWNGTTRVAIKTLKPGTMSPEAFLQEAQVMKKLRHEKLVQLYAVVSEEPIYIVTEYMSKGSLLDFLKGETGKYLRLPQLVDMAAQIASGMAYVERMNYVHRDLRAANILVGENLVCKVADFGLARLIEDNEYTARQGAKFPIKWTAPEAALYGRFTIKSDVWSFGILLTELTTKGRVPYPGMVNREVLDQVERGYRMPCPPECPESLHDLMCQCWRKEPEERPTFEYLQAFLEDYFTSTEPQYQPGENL

[4] = Apparent permeability of the compound after 5 hrs by PAMPA; type: ADME; conditions: for Papp at 5 h: PAMPA
[5] = Apparent permeability of the compound assessed as membrane retention after 5 hrs by PAMPA; type: ADME
Summary of the method: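 PAMPA passive permeability measured as Papp (10⁻⁶ cm s⁻¹). Membrane retention is the percentage of compound that fails to reach the acceptor compartment. Mean of at least two experiments.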

[6] = Metabolic stability in human liver microsomes assessed as compound remaining at 50 uM after 60 mins by UV/LC/MS analysis; type: ADME, Microsome; conditions: read-out: Stability
Summary of the method: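 Human pooled liver microsomes, incubated at 37 °C for 1 h to simulate phase I metabolism. Parent drug and metabolites are then quantified by LC–MS. Stability is given as the percentage of unmodified drug remaining.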

[7] = Half life in human plasma at 1 mM by HPLC analysis; type: ADME, cell-free
Summary of the method: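 Incubated at 37 °C in pooled human plasma. Loss of substrate and formation of parent drug followed by HPLC. Mean of at least two experiments.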

[8] = Half life in phosphate buffer at 500 uM at pH 7.4 by HPLC analysis; type: physicochemical
Summary of the method: (§1)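 Compounds dissolved at 500 μM in methanol, water, or PBS (12.5 μM, pH 7.4). Mean of at least two experiments.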

[9] = Half life in methanol at 500 uM by HPLC analysis; type: physicochemical; summary of the method: as §1
[10] = Half life in water at 500 uM by HPLC analysis; type: physicochemical; summary of the method: as §1
cells [11] = conditions: Mus musculus, 32D, 48 h
cells [12] = conditions: Mus musculus, 32D, 48 h; remark: listed apart in the source
[13] = Thermodynamic solubility of the compound in water at 1 mg after 24 hrs by UV/LC-MS analysis; type: physicochemical; conditions: read-out: Therm_solubility
Summary of the method: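 Aqueous solubility: compound concentration measured by UV/LC−MS after filtration through a 0.45 μm nylon filter. Mean of at least two experiments.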

SMILES: CSc1nc(N(C(=O)OCCN2CCN(C)CC2)c2cccc(Br)c2)c2cnn(CC(C)c3ccccc3)c2n1 (stereo not given)
- Inhibition of c-SRC Y416 phosphorylation (qualitative) [1]: Active
- inhibition [2]: inactive
- inhibition [3]: inactive
- Papp ([4]; pampa, 5 h): 2.11 ×10⁻⁶ cm/s
- R% [5]: 67.3%
- remaining at 1 h, 50 µM [6]: 99.9%
- half-life at 1000 µM [7]: 193 min
- half-life at 500 µM [8]: > 2880 min
- half-life at 500 µM [9]: > 2880 min
- half-life at 500 µM [10]: > 2880 min
- IC50 (cells [11]): 2.8 µM
- IC50 (cells [12]): 2.6 µM

SMILES: CCCCNc1nc(SCC)nc2c1cnn2CC(Cl)c1ccccc1 (stereo not given)
- Inhibition of c-SRC Y416 phosphorylation (qualitative) [1]: Active
- Papp at 5 h [4]: 5.99 ×10⁻⁶ cm/s
- R% [5]: 44.9%
- remaining at 1 h, 50 µM [6]: 91.5%
- solubility thermodynamic at 24 h [13]: 0.05 µg/mL (≈ 0.128 µM)
- IC50 (cells [11]): 3.5 µM
- IC50 (cells [12]): 6.7 µM

SMILES: CSc1nc(Nc2cccc(Br)c2)c2cnn(CC(C)c3ccccc3)c2n1 (stereo not given)
- Inhibition of c-SRC Y416 phosphorylation (qualitative) [1]: Active
- Papp at 5 h [4]: 0.01 ×10⁻⁶ cm/s
- R% [5]: 80.4%
- remaining at 1 h, 50 µM [6]: 95.1%
- solubility thermodynamic at 24 h [13]: 0.01 µg/mL (≈ 0.022 µM)
- IC50 (cells [11]): 6.2 µM
- IC50 (cells [12]): 5.8 µM

SMILES: CCCCN(C(=O)OCCN1CCN(C)CC1)c1nc(SCC)nc2c1cnn2CC(Cl)c1ccccc1 (stereo not given)
- Inhibition of c-SRC Y416 phosphorylation (qualitative) [1]: Active
- inhibition [2]: inactive
- inhibition [3]: inactive
- half-life at 1000 µM [7]: 28 min
- half-life at 500 µM [8]: 63 min
- half-life at 500 µM [9]: 125 min
- half-life at 500 µM [10]: 30 min
- IC50 (cells [11]): 1.2 µM
- IC50 (cells [12]): 2.4 µM
